Among the data in PubChem BioAssay AID624085 (The Scripps Research Institute Molecular Screening Center, 2012) are IC50 values, retold here.

Calls of active or inactive are those of the source.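 Rule for the calls: active = IMP-1 enzyme inhibition with IC50 of 10 µM or lower; inactive = IC50 above 10 µM.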

The target in this experiment is metallo-beta-lactamase IMP-1 (Pseudomonas aeruginosa). Put plainly: potency against purified IMP-1 enzyme – biochemical, absorbance, IC50, selectivity assay, late-stage follow-up (AID 624085). The note with it: purified IMP-1, nitrocefin hydrolysis, epi-absorbance. A digest of the protocol: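 Test system: purified IMP-1 enzyme; medium: HEPES buffer, pH 7.1, with zinc and Brij detergent; also added: nitrocefin substrate; incubation: 15 min pre-incubation, 25 min reaction at 25 °C; technique: fluorescence quench readout, 480/530 nm, EDTA-stopped; repeats: triplicate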

For the compound `CN1CCN(NC(=O)CN2C(=O)/C(=C/c3c(Cl)cccc3Cl)SC2=S)CC1`, the IC50 entry is “inactive”.
With `CN1CCN(NC(=O)CN2C(=O)/C(=C/c3c(Cl)ccc(Cl)c3Cl)SC2=S)CC1` the figure was 3.02 µM.

As a reminder, the IC50 is the concentration needed to halve the response being measured.
